# ABHD5 PLIN5 PPI: ABHD5-PLIN5 interaction inhibitors, primary screen, cell lysate, split luciferase complementation, luminescence | Perilipin-5 (Homo sapiens) + 1-acylglycerol-3-phosphate O-acyltransferase ABHD5 (Homo … | Split G. princeps luciferase complementation, 4 h | inhibition, % at 4 µM | actives 0.78% (n = 360,000) | AID 602281, 2012;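 active means inhibition above the mean inhibition across every tested compound plus 3 SD, cut at about 22% in these data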;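 further: 0% = DMSO only wells and the 100% control is not disclosed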
# CHOP UPR activ: activators of apoptotic CHOP UPR arm, primary screen, cell-based, CHO-CHOP luciferase reporter, luminescence, uHTS; UPR activation; percent of tunicamycin response over DMSO baseline; activation, % at 10 µM; actives 0.34% (n = 330,000);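 active means at 10 µM dose, activation of 40% or more, normalized to positive control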;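 further: 100% = tunicamycin at 10 µg/mL and 0% = DMSO alone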
#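 Test system: CHO CHOP reporter cells. Input: 500 CHO-CHOP cells per well. Medium: F12 with 10% FBS. Technique: luciferase luminescence. Measure: percent activation relative to tunicamycin control. Dosing: 10 µM compound, 0.5% DMSO. Timing: 16-18 h cell attachment, then 6 h compound exposure, 37 °C.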
# Mdm2-MdmX inh: inhibitors of human Mdm2-MdmX association, primary screen, cell-based, luminescence, split luciferase, SaOS-2, uHTS. Protein Mdm4 (Homo sapiens) + E3 ubiquitin-protein ligase Mdm2 (Homo sapiens), …. SaOS-2 split-luciferase Mdm2/MdmX complementation. inhibition, % at 8 µM. actives 3% (n = 330,000). AID 485346, 2010;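 active means inhibition of at least 50% at 8 µM in the primary screen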
# Exocytosis inh: LAMP-1 surface exposure blockers, TALL-104 cells – cell-based, flow cytometry, MLPCN library, primary screen | TALL-104 LAMP-1 surface exposure; cells stimulated with thapsigargin and PMA | inhibition, % at 10 µM | actives 0.66% (n = 360,000);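 active means inhibition above about 55%, limit read from the data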
# XBP1 UPR activ: activators of adaptive XBP1 UPR arm, primary screen, cell-based, CHO-XBP1 luciferase reporter, luminescence, uHTS | IRE1-XBP1 UPR activation; percent of tunicamycin response, DMSO as zero | activation, % at 20 µM | actives 0.33% (n = 330,000) | AID 463104, 2010;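 active means versus positive control, 20 µM dose yields 30% or more activation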;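 further: 100% = tunicamycin at 10 µg/mL and 0% = DMSO only wells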
#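 Material – CHO cell line with stable XBP1 luciferase reporter · Buffer or medium – F12 plus 10% FBS · Compound – single point, 20 µM final compound, 1% DMSO · Schedule – 16-18 h cell attachment at 37 °C, then 6 h compound exposure · Signal – Steady-Glo luminescence read · Benchmarks – high control tunicamycin 10 µg/mL final, low control DMSO vehicle only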
# Mdm2 MdmX conf: Mdm2-MdmX complex disruptors, retested hits, confirmation, luminescence, single concentration. Mdm2-MdmX binding, luminescent assay. actives 55% (n = 10,000). AID 489028, 2010. shares compounds with Mdm2-MdmX inh. inhibition, % at 8 µM; in the data active means inhibition above about 40%
# FLuc counter: full-length luciferase signal inhibition, confirmation, counter-screen for Mdm2/MdmX interaction inhibitor project, cell-based, single concentration, SaOS-2. actives 77% (n = 6,200). shares compounds with Mdm2-MdmX inh. SaOS-2 full-length luciferase counterscreen, luminescence. inhibition, % at 8 µM;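 active means mean inhibition at 8 µM reaching about 37%, which flags the compound as non-specific, limit read from the data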;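 further: p53-null SaOS-2 cells with luciferase driven by a doxycycline-inducible promoter; compound on cells about two nights before reading with doxycycline added after day one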
# An asterisk follows results filed as active; . = no result shown. Hits are enriched below; roughly 4% of the tested compounds scored in any of these assays.
SMILES,ABHD5 PLIN5 PPI,CHOP UPR activ,Mdm2-MdmX inh,Exocytosis inh,XBP1 UPR activ,Mdm2 MdmX conf,FLuc counter
O=C(CSc1nc2ccccc2c(=O)n1CCCN1CCOCC1)Nc1ccc(F)c(Cl)c1,9,0,52*,-3,-2,19,.
O=c1c2cc(N3CCOCC3)ccc2[nH]c(=S)n1Cc1ccc(Cl)cc1,-6,4,-70,3,0,.,.
Nc1c(C(=O)Nc2ccccc2)c2nc3ccccc3nc2n1CCCN1CCOCC1,12,4,67*,26,1,29,.
CCc1nc(N(CC)CC)c2oc3ccccc3c2n1,-11,1,11,9,4,.,.
Cn1c(=O)oc2cc(S(=O)(=O)N3CCCc4ccccc43)ccc21,-4,-1,55*,8,-3,59*,65*
Cc1nn(-c2ccccc2)c(/N=C/c2ccccc2O)c1-c1ccccc1,-2,7,-16,-5,-1,.,.
O=C1/C(=C/c2ccccc2Cl)SC(=S)N1CCC(=O)N1CCCCC1CCO (centres undefined),7,2,53*,2,-4,24,.
Cc1ccccc1NCc1ccc(O)c2ncccc12,-2,0,84*,-5,16,76*,41*
N/C(=N\OC(=O)C12CC3CC(CC(C3)C1)C2)c1ccccc1,1,3,54*,2,5,9,.
Cc1ccc(C(=O)c2cn(-c3ccc(F)c(Cl)c3)nn2)cc1,12,4,39,1,3,.,.
O=C(c1ccc(-c2ccccc2Cl)o1)N1CCCC(C(F)(F)F)C1 (centres undefined),-3,5,-72,1,2,.,.
Cc1cccn2cc(-c3cccc(NC(=O)c4cccs4)c3)nc12,3,5,-4,-2,-3,.,.
S=C(NCc1cccs1)Nc1cccc(Cl)c1,-2,0,4,0,-2,.,.
COc1ccc(OCC(=O)Nc2ccccc2Cl)cc1,-1,7,13,0,-1,.,.
CCOC(=O)Cn1nc(C)c(NC(=O)CCc2ccc(OC)cc2)c1C,-2,0,7,13,-2,.,.
Cn1c2ccccc2c(=O)c2c(=O)n(C3CCCCC3)c(-c3cccs3)nc21,2,-1,59*,-4,17,69*,63*
CCOc1ccc(-c2nc(N)ncc2Oc2ccccc2Br)c(O)c1,-6,-4,48,5,-1,.,.
COCc1cc(=O)[nH]c(Nc2nc3ccc(C)cc3o2)n1,-1,31,78*,-4,-5,8,.
CNS(=O)(=O)c1cccc(C(=O)OCC(=O)Nc2cc(F)ccc2F)c1,7,0,10,-2,1,.,.
CCCc1nnc(NC(=O)CCS(=O)(=O)Cc2ccccc2)s1,-3,1,57*,-3,-1,7,.
Oc1cccc2ccc(Nc3ccccn3)nc12,1,7,72*,0,14,100*,52*
O=C(CCS(=O)(=O)c1ccccc1)Nc1nc(-c2ccc(F)cc2)cs1,-5,3,60*,2,0,43*,53*
CC12CC(c3ccccc3O1)N(C(=O)c1ccco1)C(=S)N2c1ccc(F)cc1 (centres undefined),4,1,51*,-1,2,30,.
C/C(=N/NC(=O)c1nnn(-c2nonc2N)c1COc1ccccc1)c1ccc(O)cc1,4,0,75*,0,-4,-8,.
COc1ccc(CNN2CCCCC2C(=O)Nc2ccc(OC)c(OCC(C)C)c2)cc1OC (centres undefined),3,-3,18,-5,-2,.,.
SMILES,ABHD5 PLIN5 PPI,CHOP UPR activ,Mdm2-MdmX inh,Exocytosis inh,XBP1 UPR activ,Mdm2 MdmX conf,FLuc counter
c1ccc(-c2cnnc3ccccc23)cc1,-5,0,7,2,1,.,.
COc1ccc(CNCCC(c2ccccc2)c2ccc(OC(C)C)cc2)cc1OC (centres undefined),8,1,75*,52,-2,26,.
Cc1c(Cl)cccc1NC(=S)Nn1cnnc1,5,-1,-4,-4,1,.,.
CCOc1ccc(/C=N/NC(=O)c2cc(-c3ccccc3)nc3ccccc23)cc1O,-15,0,7,-20,1,.,.
Cc1ccc(C(C(=O)NCc2ccco2)N(C(=O)CNC(=O)c2cccs2)c2ccc(C)cc2C)cc1 (centres undefined),-1,6,59*,14,20,4,.
COc1cc2c(cc1OC)C(c1ccccc1)N(C(=O)CCl)CC2 (centres undefined),8,-3,100*,0,-7,9,.
Cc1ccc(CSc2ncn(-c3ccccc3)n2)cc1,-8,1,-13,8,4,.,.
Cn1nnnc1Sc1ncnc2scc(-c3ccccc3)c12,2,0,78*,-1,-1,-2,.
Cc1ccc(-c2csc3ncnc(N4CCN(S(=O)(=O)c5ccc(C#N)cc5)CC4)c23)cc1,3,.,.,-7,.,.,.
O=C(CSc1nc(N2CCCCC2)nc(N2CCCCC2)n1)c1ccccc1,0,-2,22,-2,-5,.,.
NC(N)=N/N=C/c1ccc(Br)cc1,4,-2,54*,-2,-1,58*,57*
O=C(COc1ccc2ccccc2c1)NNC(=O)C(=O)Nc1ccccc1,-1,1,53*,13,3,60*,99*
COc1ccc(Nc2oc(COc3ccc(OC)cc3)nc2C#N)cc1,-9,0,63*,-2,3,80*,59*
CC1(C)Cc2c(c(N3CCOCC3)nc3sc4c(NN)ncnc4c23)CS1,-2,4,61*,0,8,12,.
Cc1[nH]c2ccccc2c1/C=N/NC(=O)c1cccs1,0,1,31,-1,4,.,.

# Bioassay records as filed in PubChem BioAssay.
